# Data reported in ChEMBL document CHEMBL4665803, “Discovery of Covalent Inhibitors Targeting the Transcriptional Enhanced Associate Domain Central Pocket” (J Med Chem, 2020).
# Activity calls are given as the source filed them. No cut-off for these calls is given here.
# Molecular target: T1, Transcriptional enhancer factor TEF-3 (Homo sapiens, UniProt Q15561)
# Assay: Inhibition of FITC-labeled palmitate tracer binding to N-terminal His6-tagged human TEAD4 (217 to 434 residues) expressed in Escherichia coli BL21-CodonPlus (DE3)-RIPL cells preincubated for 10 mins followed by FITC-labeled palmitate tracer addition and measured after 1 hr by fluorescence assay
# Settings: not given
# Method in brief: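 FP competition in 25 mM HEPES, 150 mM NaCl, pH 6.5: serially diluted compound preincubated 10 min at room temperature with nonacylated hTEAD4, then FITC-palmitate tracer added (final 50 nM protein, 10 nM tracer); shaken 1 h at room temperature, FP at Ex/Em 485/535 nm. Tracer Kd from saturation binding.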
# T1 sequence (Q15561 whole entry, the tested form may be a part): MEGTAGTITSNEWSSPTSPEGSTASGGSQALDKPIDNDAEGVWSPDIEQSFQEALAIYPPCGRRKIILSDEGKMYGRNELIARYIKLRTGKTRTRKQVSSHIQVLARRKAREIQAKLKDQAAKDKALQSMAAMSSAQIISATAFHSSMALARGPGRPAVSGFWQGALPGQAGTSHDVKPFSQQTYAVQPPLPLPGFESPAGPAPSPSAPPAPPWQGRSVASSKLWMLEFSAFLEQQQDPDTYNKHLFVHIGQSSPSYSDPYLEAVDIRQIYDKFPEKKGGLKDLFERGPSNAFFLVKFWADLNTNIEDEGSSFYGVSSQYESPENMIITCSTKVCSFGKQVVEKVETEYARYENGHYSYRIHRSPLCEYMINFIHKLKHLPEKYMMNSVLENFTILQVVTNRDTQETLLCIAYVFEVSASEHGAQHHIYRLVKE
row,SMILES,IC50 [nM]
1,O=c1cc(CO)oc(C(Nc2ccccn2)c2cccnc2)c1O (stereo not drawn),14700
2,O=c1cc(CO)oc(C(NCc2ccccc2)c2ccccc2)c1O (stereo not drawn),400
3,O=c1cc(CO)oc(C(Nc2cccc(F)c2)c2ccccc2)c1O (stereo not drawn),200
4,COc1c(C(Nc2ccccc2)c2ccccc2)oc(CO)cc1=O (stereo not drawn),41600
5,O=c1cc(CO)oc(C(c2ccccc2)N2Cc3ccccc3C2)c1O (stereo not drawn),900
6,NC(=O)c1ccc(C(Nc2ccccc2)c2oc(CO)cc(=O)c2O)cc1 (stereo not drawn),300
7,COc1c(C(Nc2ccccn2)c2ccccc2F)oc(CO)cc1=O (stereo not drawn),49900
8,CC(C)c1ccc(C(Nc2ccccc2)c2oc(CO)cc(=O)c2O)cc1 (stereo not drawn),200
9,Cc1ccc(C(Nc2ccccc2)c2oc(CO)cc(=O)c2O)cc1 (stereo not drawn),200
10,O=C(CCl)c1ccccc1Nc1cccc(C(F)(F)F)c1,14100
11,O=c1cc(CO)oc(C(Nc2ccccn2)c2ccc(Br)cc2)c1O (stereo not drawn),400
12,NC(=O)c1ccc(NC(c2ccccc2)c2oc(CO)cc(=O)c2O)cc1 (stereo not drawn),300
13,O=c1cc(CO)oc(C(Nc2ccccc2)c2ccccc2F)c1O (stereo not drawn),100
14,O=c1cc(CO)oc(C(Nc2nccs2)c2ccccc2)c1O (stereo not drawn),5600
15,Cc1ccnc(NC(c2ccccc2)c2oc(CO)cc(=O)c2O)c1 (stereo not drawn),300
16,O=c1cc(CO)oc(C(Nc2ccccc2)c2ccc3ccccc3c2)c1O (stereo not drawn),200
17,O=c1cc(CO)oc(C(Nc2ccccn2)c2ccccc2)c1O (stereo not drawn),300
18,O=C(O)c1cccnc1Nc1cccc(C(F)(F)F)c1 [NIFLUMIC ACID],5900

# Molecular target: T1, Transcriptional enhancer factor TEF-3
# Assay: Inhibition of TEAD4 in HEK293 cells assessed as reduction in ANKRD1 mRNA expression at 1 uM measured after 6 hrs by SYBR green dye based RT-PCR analysis relative to control
# Type: cell-based
# Settings: not given
# Method in brief: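 HEK293 cells treated with DMSO or compound for 6 h; ANKRD1 mRNA measured by RT-qPCR relative to the DMSO control.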
row,SMILES,inhibition
1,COc1c(C(Nc2ccccc2)c2ccccc2)oc(CO)cc1=O (stereo not drawn),inactive

# Molecular target: T1, Transcriptional enhancer factor TEF-3
# Assay: Inhibition of CPM binding to N-terminal His6-tagged human TEAD4 (217 to 434 residues) expressed in Escherichia coli BL21-CodonPlus (DE3)-RIPL cells at 12.5 uM preincubated for 10 mins followed by CPM addition and measured after 1 hr by fluorescence assay relative to control
# Settings: time 70.0 min
row,SMILES,inhibition [%]
1,O=c1cc(CO)oc(C(Nc2ccccn2)c2cccnc2)c1O (stereo not drawn),> 50
2,O=c1cc(CO)oc(C(NCc2ccccc2)c2ccccc2)c1O (stereo not drawn),> 50
3,O=c1cc(CO)oc(C(Nc2cccc(F)c2)c2ccccc2)c1O (stereo not drawn),> 50
4,COc1c(C(Nc2ccccc2)c2ccccc2)oc(CO)cc1=O (stereo not drawn),< 50
5,O=c1cc(CO)oc(C(c2ccccc2)N2Cc3ccccc3C2)c1O (stereo not drawn),> 50
6,NC(=O)c1ccc(C(Nc2ccccc2)c2oc(CO)cc(=O)c2O)cc1 (stereo not drawn),> 50
7,COc1c(C(Nc2ccccn2)c2ccccc2F)oc(CO)cc1=O (stereo not drawn),< 50
8,CC(C)c1ccc(C(Nc2ccccc2)c2oc(CO)cc(=O)c2O)cc1 (stereo not drawn),> 50
9,Cc1ccc(C(Nc2ccccc2)c2oc(CO)cc(=O)c2O)cc1 (stereo not drawn),> 50
10,O=c1cc(CO)oc(C(Nc2ccccn2)c2ccc(Br)cc2)c1O (stereo not drawn),> 50
11,NC(=O)c1ccc(NC(c2ccccc2)c2oc(CO)cc(=O)c2O)cc1 (stereo not drawn),> 50
12,O=c1cc(CO)oc(C(Nc2ccccc2)c2ccccc2F)c1O (stereo not drawn),> 50
13,O=c1cc(CO)oc(C(Nc2nccs2)c2ccccc2)c1O (stereo not drawn),> 50
14,Cc1ccnc(NC(c2ccccc2)c2oc(CO)cc(=O)c2O)c1 (stereo not drawn),> 50
15,O=c1cc(CO)oc(C(Nc2ccccc2)c2ccc3ccccc3c2)c1O (stereo not drawn),> 50
16,O=c1cc(CO)oc(C(Nc2ccccn2)c2ccccc2)c1O (stereo not drawn),> 50

# Molecular target: T1, Transcriptional enhancer factor TEF-3
# Assay: Inhibition of CPM binding to N-terminal His6-tagged human TEAD4 (217 to 434 residues) expressed in Escherichia coli BL21-CodonPlus (DE3)-RIPL cells preincubated for 10 mins followed by CPM addition and measured after 1 hr by fluorescence assay
# Settings: read-out: IC50(app)
row,SMILES,IC50 [nM]
1,O=c1cc(CO)oc(C(Nc2ccccn2)c2cccnc2)c1O (stereo not drawn),> 100000
2,O=c1cc(CO)oc(C(NCc2ccccc2)c2ccccc2)c1O (stereo not drawn),4000
3,O=c1cc(CO)oc(C(Nc2cccc(F)c2)c2ccccc2)c1O (stereo not drawn),1500
4,COc1c(C(Nc2ccccc2)c2ccccc2)oc(CO)cc1=O (stereo not drawn),> 100000
5,O=c1cc(CO)oc(C(c2ccccc2)N2Cc3ccccc3C2)c1O (stereo not drawn),13200
6,NC(=O)c1ccc(C(Nc2ccccc2)c2oc(CO)cc(=O)c2O)cc1 (stereo not drawn),1500
7,COc1c(C(Nc2ccccn2)c2ccccc2F)oc(CO)cc1=O (stereo not drawn),> 100000
8,CC(C)c1ccc(C(Nc2ccccc2)c2oc(CO)cc(=O)c2O)cc1 (stereo not drawn),1000
9,Cc1ccc(C(Nc2ccccc2)c2oc(CO)cc(=O)c2O)cc1 (stereo not drawn),1300
10,O=C(CCl)c1ccccc1Nc1cccc(C(F)(F)F)c1,800
11,O=c1cc(CO)oc(C(Nc2ccccn2)c2ccc(Br)cc2)c1O (stereo not drawn),3700
12,NC(=O)c1ccc(NC(c2ccccc2)c2oc(CO)cc(=O)c2O)cc1 (stereo not drawn),1700
13,O=c1cc(CO)oc(C(Nc2ccccc2)c2ccccc2F)c1O (stereo not drawn),700
14,O=c1cc(CO)oc(C(Nc2nccs2)c2ccccc2)c1O (stereo not drawn),53400
15,Cc1ccnc(NC(c2ccccc2)c2oc(CO)cc(=O)c2O)c1 (stereo not drawn),2400
16,O=c1cc(CO)oc(C(Nc2ccccc2)c2ccc3ccccc3c2)c1O (stereo not drawn),1100
17,O=c1cc(CO)oc(C(Nc2ccccn2)c2ccccc2)c1O (stereo not drawn),3100
18,O=C(O)c1cccnc1Nc1cccc(C(F)(F)F)c1 [NIFLUMIC ACID],41900

# Same assay, conditions: time 70.0 min
row,SMILES,inhibition
1,O=C(CCl)c1ccccc1Nc1cccc(C(F)(F)F)c1,Dose-dependent effect
2,O=C(O)c1cccnc1Nc1cccc(C(F)(F)F)c1 [NIFLUMIC ACID],Dose-dependent effect

# Molecular target: T1, Transcriptional enhancer factor TEF-3
# Assay: Binding affinity to nonacylated N-terminal His6-tagged human TEAD4 (217 to 434 residues) expressed in Escherichia coli BL21-CodonPlus (DE3)-RIPL cells assessed as melting temperature at 80 uM after 10 mins by SYPRO orange dye-based differential scanning fluorimetry method (reference value: 41 degreeC)
# Settings: not given
row,SMILES,Tm [°C]
1,COc1c(C(Nc2ccccc2)c2ccccc2)oc(CO)cc1=O (stereo not drawn),41
2,O=c1cc(CO)oc(C(Nc2ccccn2)c2ccc(Br)cc2)c1O (stereo not drawn),39
3,O=c1cc(CO)oc(C(Nc2nccs2)c2ccccc2)c1O (stereo not drawn),41

# Molecular target: T1, Transcriptional enhancer factor TEF-3
# Assay: Selectivity ratio of apparent IC50 for inhibition of CPM binding to N-terminal His6-tagged human TEAD4 (217 to 434 residues) expressed in Escherichia coli BL21-CodonPlus (DE3)-RIPL cells to IC50 for inhibition of FITC-labeled palmitate tracer binding to N-terminal His6-tagged human TEAD4 (217 to 434 residues) expressed in Escherichia coli BL21-CodonPlus (DE3)-RIPL cells
# Settings: not given
row,SMILES,Ratio IC50
1,COc1c(C(Nc2ccccc2)c2ccccc2)oc(CO)cc1=O (stereo not drawn),> 200
2,COc1c(C(Nc2ccccn2)c2ccccc2F)oc(CO)cc1=O (stereo not drawn),> 200

# Molecular target: Transcriptional enhancer factor TEF-3 (Mus musculus) (UniProt Q62296)
# Assay: Binding affinity to nonacylated mouse TEAD4 at 0.5 mM by 1H-15N HSQC spectra analysis
# Settings: not given
# Method in brief: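 1H–15N HSQC of 13C/15N-labeled mTEAD4, deacylated with hydroxylamine; spectra with DMSO or compound (0.5 mM) recorded at 37 °C on a 600 MHz cryoprobe instrument in 20 mM HEPES pH 7.3, 150 mM NaCl, 1 mM DTT; spectra overlaid.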
# Transcriptional enhancer factor TEF-3 (Mus musculus), sequence (Q62296 whole entry): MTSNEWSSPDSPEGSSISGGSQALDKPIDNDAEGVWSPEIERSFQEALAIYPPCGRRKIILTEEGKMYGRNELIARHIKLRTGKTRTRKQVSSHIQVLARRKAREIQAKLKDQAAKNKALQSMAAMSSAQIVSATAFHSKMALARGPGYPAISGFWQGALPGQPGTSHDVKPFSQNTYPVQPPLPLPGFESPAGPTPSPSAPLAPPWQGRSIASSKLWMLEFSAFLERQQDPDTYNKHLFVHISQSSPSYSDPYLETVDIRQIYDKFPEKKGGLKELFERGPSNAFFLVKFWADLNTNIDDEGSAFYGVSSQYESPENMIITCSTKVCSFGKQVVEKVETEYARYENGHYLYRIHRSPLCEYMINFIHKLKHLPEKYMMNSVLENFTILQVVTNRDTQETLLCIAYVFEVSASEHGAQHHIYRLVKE
row,SMILES,Activity
1,COc1c(C(Nc2ccccc2)c2ccccc2)oc(CO)cc1=O (stereo not drawn),inactive

# Molecular target: T1, Transcriptional enhancer factor TEF-3
# Assay: Binding affinity to nonacylated N-terminal His6-tagged human TEAD4 (217 to 434 residues) expressed in Escherichia coli BL21-CodonPlus (DE3)-RIPL cells at 8 equiv after 1 hr by ESI-MS spectrophotometric analysis
# Settings: not given
# Method in brief: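 Whole-protein ESI–MS: 1 μM hTEAD4 incubated 1 h at room temperature with 8 equiv compound in 25 mM HEPES, 150 mM NaCl, pH 6.5; centrifuged, injected via online desalting column to UPLC-MS; masses deconvoluted to detect adducts.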
row,SMILES,Activity
1,COc1c(C(Nc2ccccc2)c2ccccc2)oc(CO)cc1=O (stereo not drawn),inactive

# Molecular target: T1, Transcriptional enhancer factor TEF-3
# Assay: Binding affinity to nonacylated N-terminal His6-tagged human TEAD4 (217 to 434 residues) expressed in Escherichia coli BL21-CodonPlus (DE3)-RIPL cells assessed as inhibition of protein-FAM-YAP (50 to 100 residues) interaction preincubated for 10 mins followed by FAM YAP addition and measured after 1 hr by fluorescence assay
# Settings: not given
# Method in brief: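 FP competition in PBS pH 7.5: serially diluted compound preincubated 10 min at room temperature with TEAD4 protein, then FAM-YAP50–100 added; shaken 1 h at room temperature, FP read at Ex/Em 485/535 nm. Final FAM/protein: nonacylated hTEAD4 2 nM/5 nM; acylated hTEAD4 3 nM/15 nM. Compound stocks 10 mM in DMSO. IC50 from curve fitting.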
row,SMILES,IC50 [nM]
1,COc1c(C(Nc2ccccc2)c2ccccc2)oc(CO)cc1=O (stereo not drawn),9500
